# From ChEMBL document CHEMBL3102691, “4-Quinolone alkaloids from Melochia odorata” (J Nat Prod, 2014)
# What was measured:
# [1] = system: Human immunodeficiency virus 1; experiment: Antiviral activity against HIV1 infected in human CEM-TART cells assessed as inhibition of viral p24 antigen production at 1.7 uM after 48 hrs by FACS analysis; format: functional; conditions: Human immunodeficiency virus 1, CEM-TART
# Summary of the method: (§1)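 HIV-infected CEM-TART cells, 48 h. Cells washed in PBS and blocked with murine myeloma IgG (1:100, 30 min, 4 °C). Then fixed in PBS/1% paraformaldehyde/0.05% Triton X100 and stained with AG3.0 mouse anti-P24 (1:50). FITC goat anti-mouse secondary, 30 min at 4 °C each step. Intracellular P24 read by flow cytometry. AZT 5 or 0.5 μg/mL controls.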
# [2] = Cytotoxicity against human CEM-TART cells assessed as cell viability after 72 hrs by MTT assay; format: cell-based; conditions: read-out: LC50
# Summary of the method: (§2)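 20,000 CEM-TART cells with compound (DMSO, 0.5% final) in RPMI/20% FBS with antibiotic; 72 h at 37 °C, 5% CO2; MTT (5 mg/mL in PBS) added, formazan dissolved in DMSO/0.1% SDS and read on plate reader; triplicate or quadruplicate. Highest concentration tested 100 μM.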
# [3] = system: Human immunodeficiency virus 1; experiment: Antiviral activity against HIV-1 infected in human CEM-TART cells assessed as protection against virus-induced cytopathicity after 96 hrs by MTT assay; format: functional, organism-based
# Summary of the method: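 1A2 subclone of CEM-TART (more lysis-sensitive) in RPMI 1640/20% FBS; compound in DMSO (1% vol) added 2 h after HIV infection; 96 h at 37 °C, 5% CO2; viability by MTT (3–4 h), formazan dissolved in DMSO/0.1% SDS, A570. Triplicates per plate; EC50 = concentration giving 50% of protection by 5 μM AZT, data from ≥3 experiments combined.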
# [4] = Therapeutic index, ratio of LC50 for human CEM-TART cells to EC50 for HIV-1 infected in human CEM-TART cells; format: cell-based; conditions: read-out: TI
# [5] = Cytotoxicity against human CEM-TART cells assessed as cell viability at 100 uM after 72 hrs by MTT assay; format: cell-based; summary of the method: as §2
# [6] = system: Human immunodeficiency virus 1; experiment: Antiviral activity against HIV1 infected in human CEM-TART cells assessed as inhibition of viral p24 antigen production at 0.95 uM after 48 hrs by FACS analysis; format: functional; conditions: Human immunodeficiency virus 1, CEM-TART; summary of the method: as §1
# [7] = Human immunodeficiency virus 1, CEM-TART, 96 h, read-out: EC50
smiles,measurement,setting,value
COc1ccccc1[C@@]1(O)c2ccc3[nH]c(C)c(OC)c(=O)c3c2[C@@H]2CC[C@H]1O2,inhibition at 1.7 µM,[1],> 50%
same,CC50 at 72 h,[2],102 µM
same,EC50,[3]; [7],56.2 µM
same,selectivity ratio,[4],2
Cc1cn([C@H]2C[C@H](N=[N+]=[N-])[C@@H](CO)O2)c(=O)[nH]c1=O [ZIDOVUDINE],CC50 at 72 h,[2],89.5 µM
same,EC50,[3]; [7],1.3 µM
Cc1[nH]c2ccc3c(c2c(=O)c1O[C@@H]1O[C@H](CO)[C@@H](O)[C@H](O)[C@H]1O)[C@@H]1CC[C@H](O)[C@@]3(c2ccccc2)O1,EC50,[3]; cem-tart,Not Active
same,Activity,[5],Non-toxic
COc1c(C)[nH]c2ccc3c(c2c1=O)[C@@H]1CCC[C@@]3(c2ccccc2)O1,CC50 at 72 h,[2],11 µM
same,inhibition at 0.95 µM,[6],> 50%
same,EC50,[3]; [7],0.84 µM
same,selectivity ratio,[4],13
